These results are taken from ChEMBL document CHEMBL4831480, “Identification of First-in-Class Inhibitors of Kallikrein-Related Peptidase 6 That Promote Oligodendrocyte Differentiation” (J Med Chem, 2021).

Calls of active or inactive are those of the source. The rule behind the calls is not given here.

In series [1] the target is T1, Kallikrein-11 (Homo sapiens) (UniProt Q9UBX7).
T1 sequence (whole entry): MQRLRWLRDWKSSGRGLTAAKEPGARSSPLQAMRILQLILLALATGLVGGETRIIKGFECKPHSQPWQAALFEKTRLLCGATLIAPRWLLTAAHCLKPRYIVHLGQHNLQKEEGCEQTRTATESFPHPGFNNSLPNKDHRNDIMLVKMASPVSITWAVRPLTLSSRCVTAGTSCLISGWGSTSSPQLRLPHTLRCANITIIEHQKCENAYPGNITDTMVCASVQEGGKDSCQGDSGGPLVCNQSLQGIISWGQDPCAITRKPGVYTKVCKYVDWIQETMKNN
Kind of series: Inhibition of KLK11 (unknown origin) assessed as inhibition of release of AMC fluorescent product using Boc-QAR-AMC as substrate at 10 uM incubated for 30 mins by microplate reader relative to control.

The species named for another series is Homo sapiens. Kind of series: Inhibition of Matriptase (unknown origin) assessed as inhibition of release of AMC fluorescent product using […] as substrate at 10 uM incubated for 30 mins by microplate reader relative to control.
The target in series [2] is Procathepsin L (Homo sapiens) (UniProt P07711). Kind of series: Inhibition of Cathepsin L (unknown origin) assessed as inhibition of release of AMC fluorescent product using Z-LR-AMC as substrate at 10 uM incubated for 30 mins by microplate reader relative to control. An outline of the steps: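 Each inhibitor at 10 μM was preincubated 15 min at 37 °C with the protease at an optimized concentration in its own buffer. Reaction started with AMC substrate: Ac-VDVAD-AMC 25 μM (caspase-2), Ac-DEVD-AMC 10 μM (caspase-3), Ac-VEID-AMC 100 μM (caspase-6), Z-LR-AMC 50 μM (cathepsin L), Z-GGR-AMC 100 μM (tPA). Read for 30 min at 37 °C; % inhibition from initial rates versus DMSO; 3 independent experiments.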

Series [3] has as its target T2, Plasminogen (Homo sapiens, UniProt P00747). Description: Inhibition of plasmin (unknown origin) assessed as release of AMC fluorescent product using Boc-QAR-AMC as substrate incubated for 30 mins by microplate reader.
For another series, the target named is T3, Trypsin-3 (Homo sapiens) (UniProt P35030).
T3 sequence (whole entry): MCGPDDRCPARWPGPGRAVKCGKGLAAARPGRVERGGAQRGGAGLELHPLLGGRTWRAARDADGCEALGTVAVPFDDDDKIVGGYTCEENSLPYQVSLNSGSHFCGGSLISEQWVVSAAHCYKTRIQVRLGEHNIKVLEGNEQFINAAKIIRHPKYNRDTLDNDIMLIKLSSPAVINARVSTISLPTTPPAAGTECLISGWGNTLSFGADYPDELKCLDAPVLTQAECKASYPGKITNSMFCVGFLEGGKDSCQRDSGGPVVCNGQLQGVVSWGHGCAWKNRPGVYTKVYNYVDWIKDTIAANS
Description: Inhibition of Trypsin 3 (unknown origin) assessed as inhibition of release of AMC fluorescent product using […] as substrate at 10 uM incubated for 30 mins by microplate reader relative to control.

Series [4] deals with T4, Kallikrein-6 (Homo sapiens, UniProt Q92876). Description: Competitive inhibition of KLK6 (unknown origin) using Boc-QAR-AMC as substrate incubated for 30 mins by Dixon plot analysis.
For series [5], the target named is T5, Kallikrein-13 (Homo sapiens) (UniProt Q9UKR3).
T5 sequence (whole entry): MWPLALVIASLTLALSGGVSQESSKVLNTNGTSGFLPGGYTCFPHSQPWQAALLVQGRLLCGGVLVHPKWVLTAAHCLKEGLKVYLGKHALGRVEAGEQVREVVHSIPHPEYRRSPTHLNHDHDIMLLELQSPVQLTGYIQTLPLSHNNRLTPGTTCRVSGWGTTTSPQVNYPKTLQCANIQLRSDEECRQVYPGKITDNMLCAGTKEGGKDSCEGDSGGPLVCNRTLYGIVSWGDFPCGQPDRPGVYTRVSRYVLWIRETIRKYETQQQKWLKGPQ
Description: Inhibition of KLK13 (unknown origin) assessed as inhibition of release of AMC fluorescent product using H-VPR-AMC as substrate at 10 uM incubated for 30 mins by microplate reader relative to control.

The test system of series [6] is CG-4. Description: Induction of oligodendrocyte differentiation in Sprague-Dawley rat CG-4 cells assessed as matured oligodendrocyte by measuring increase in mCherry positive cells at 2 uM measured after 4 days by fluorescence imaging analysis. The series is classed as functional, cell-based. As to conditions: time 4.0 day.
The nature of series [7]: Cytotoxicity against Sprague-Dawley rat CG-4 cells assessed as cell death at 30 uM measured after 4 days by fluorescence imaging analysis. Format: cell-based. As to conditions: cg-4, 96 h, time 4 day.
The test system of the next series is Prothrombin/thrombin. Kind of series: Inhibition of Thrombin (unknown origin) assessed as inhibition of release of AMC fluorescent product using […] as substrate at 10 uM incubated for 30 mins by microplate reader relative to control. The settings on record: Homo sapiens.
Series [8] deals with Cortical neurone. Description: Cytotoxicity against Swiss mouse cortical cells assessed as cell viability at 25 uM incubated for 24 hrs by XTT assay. The series is classed as cell-based. A general note: Tetrazolium dyes change colour on reduction, which living cells bring about.
A short description of series [9]: Permeability in human Caco-2 cells assessed as compound recovery. As to conditions: read-out: Activity. Format: ADME, cell-based. A general note: Caco-2 cells form a polarised layer with tight junctions and transporters.
A short description of series [10]: Cytotoxicity against Swiss mouse cortical cells assessed as cell viability at 50 uM incubated for 24 hrs by XTT assay. Format: cell-based, Cortical neurone. As to conditions: mouse cortical cells (cortical neurones), read-out: Activity.
Series [11] deals with Microglia. Description: Anti-inflammatory activity in new born Wistar rat brain microglia assessed as reduction in LPS-induced IL-1beta expression measured after 24 hrs by ELISA. (ELISA stands for enzyme-linked immunosorbent assay.)
The target in the next series is Kallikrein-1 (Homo sapiens, UniProt P06870). Kind of series: Competitive inhibition of KLK1 (unknown origin) assessed as release of AMC fluorescent product using H-PFR-AMC as substrate incubated for 30 mins by microplate reader.
Series [12] concerns Microglia. Kind of series: Anti-inflammatory activity in new born Wistar rat brain microglia assessed as reduction in LPS-induced TNFalpha expression measured after 24 hrs by ELISA.
The nature of series [13]: Toxicity in human blood assessed as effect on prothrombin ratio. Format: tissue-based.
Series [14] in a line: Toxicity in human blood assessed as effect on activated partial thromboplastin time. The series is classed as tissue-based.
A short description of series [15]: Metabolic stability in human liver microsomes assessed as half life. Format: ADME, Microsome.
The target in series [16] is Voltage-gated inwardly rectifying potassium channel KCNH2 (Homo sapiens, UniProt Q12809). Kind of series: Inhibition of human ERG.
For series [17], the target named is T2, Plasminogen. Kind of series: Competitive inhibition of plasmin (unknown origin) using Boc-QAR-AMC as substrate incubated for 30 mins by Dixon plot analysis.
Series [18] relates to Cortical neurone. Description: Cytotoxicity against Swiss mouse cortical cells assessed as cell viability at 10 uM incubated for 24 hrs by XTT assay. The series is classed as cell-based.
Series [19] has as its target T4, Kallikrein-6. Description: Inhibition of KLK6 (unknown origin) assessed as release of AMC fluorescent product using Boc-QAR-AMC as substrate incubated for 30 mins by microplate reader. The settings on record: read-out: IC50.
Series [20] concerns CG-4. Description: Induction of oligodendrocyte differentiation in Sprague-Dawley rat CG-4 cells assessed as matured oligodendrocyte by measuring increase in mCherry positive cells at 6 to 8 uM measured after 4 days by fluorescence imaging analysis. The series is classed as functional, cell-based. The settings on record: dose 6-8 µM, time 4.0 day.

T2 sequence (P00747 97-580 limits assumed): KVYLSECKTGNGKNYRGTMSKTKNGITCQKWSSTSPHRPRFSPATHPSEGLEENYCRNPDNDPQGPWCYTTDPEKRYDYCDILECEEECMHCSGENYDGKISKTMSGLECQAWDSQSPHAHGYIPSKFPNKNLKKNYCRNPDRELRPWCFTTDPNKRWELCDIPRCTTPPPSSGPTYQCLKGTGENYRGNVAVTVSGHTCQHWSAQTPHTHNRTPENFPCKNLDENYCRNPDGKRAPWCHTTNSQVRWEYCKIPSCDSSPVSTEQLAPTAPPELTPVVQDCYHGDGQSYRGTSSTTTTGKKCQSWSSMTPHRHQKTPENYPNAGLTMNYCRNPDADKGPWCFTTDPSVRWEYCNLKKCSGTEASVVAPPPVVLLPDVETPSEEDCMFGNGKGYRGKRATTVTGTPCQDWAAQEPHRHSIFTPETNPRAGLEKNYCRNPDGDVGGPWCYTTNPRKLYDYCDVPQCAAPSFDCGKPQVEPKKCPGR
T2 sequence (P00747 581-810 limits assumed): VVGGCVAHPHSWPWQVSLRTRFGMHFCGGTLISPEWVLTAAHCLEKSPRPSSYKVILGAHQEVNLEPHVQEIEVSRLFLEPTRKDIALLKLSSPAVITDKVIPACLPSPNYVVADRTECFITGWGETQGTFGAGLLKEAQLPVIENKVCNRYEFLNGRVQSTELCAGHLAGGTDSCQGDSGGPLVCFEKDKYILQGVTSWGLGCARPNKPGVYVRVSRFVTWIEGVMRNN
Chain of Procathepsin L (Homo sapiens) (P07711 114-333 limits assumed): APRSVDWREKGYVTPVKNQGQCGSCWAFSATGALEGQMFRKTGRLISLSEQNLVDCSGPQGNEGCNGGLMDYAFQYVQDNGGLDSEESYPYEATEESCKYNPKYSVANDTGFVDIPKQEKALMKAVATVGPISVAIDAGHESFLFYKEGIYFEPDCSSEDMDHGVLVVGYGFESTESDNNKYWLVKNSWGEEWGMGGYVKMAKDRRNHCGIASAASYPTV
Chain of Voltage-gated inwardly rectifying potassium channel KCNH2 (Q12809 whole entry): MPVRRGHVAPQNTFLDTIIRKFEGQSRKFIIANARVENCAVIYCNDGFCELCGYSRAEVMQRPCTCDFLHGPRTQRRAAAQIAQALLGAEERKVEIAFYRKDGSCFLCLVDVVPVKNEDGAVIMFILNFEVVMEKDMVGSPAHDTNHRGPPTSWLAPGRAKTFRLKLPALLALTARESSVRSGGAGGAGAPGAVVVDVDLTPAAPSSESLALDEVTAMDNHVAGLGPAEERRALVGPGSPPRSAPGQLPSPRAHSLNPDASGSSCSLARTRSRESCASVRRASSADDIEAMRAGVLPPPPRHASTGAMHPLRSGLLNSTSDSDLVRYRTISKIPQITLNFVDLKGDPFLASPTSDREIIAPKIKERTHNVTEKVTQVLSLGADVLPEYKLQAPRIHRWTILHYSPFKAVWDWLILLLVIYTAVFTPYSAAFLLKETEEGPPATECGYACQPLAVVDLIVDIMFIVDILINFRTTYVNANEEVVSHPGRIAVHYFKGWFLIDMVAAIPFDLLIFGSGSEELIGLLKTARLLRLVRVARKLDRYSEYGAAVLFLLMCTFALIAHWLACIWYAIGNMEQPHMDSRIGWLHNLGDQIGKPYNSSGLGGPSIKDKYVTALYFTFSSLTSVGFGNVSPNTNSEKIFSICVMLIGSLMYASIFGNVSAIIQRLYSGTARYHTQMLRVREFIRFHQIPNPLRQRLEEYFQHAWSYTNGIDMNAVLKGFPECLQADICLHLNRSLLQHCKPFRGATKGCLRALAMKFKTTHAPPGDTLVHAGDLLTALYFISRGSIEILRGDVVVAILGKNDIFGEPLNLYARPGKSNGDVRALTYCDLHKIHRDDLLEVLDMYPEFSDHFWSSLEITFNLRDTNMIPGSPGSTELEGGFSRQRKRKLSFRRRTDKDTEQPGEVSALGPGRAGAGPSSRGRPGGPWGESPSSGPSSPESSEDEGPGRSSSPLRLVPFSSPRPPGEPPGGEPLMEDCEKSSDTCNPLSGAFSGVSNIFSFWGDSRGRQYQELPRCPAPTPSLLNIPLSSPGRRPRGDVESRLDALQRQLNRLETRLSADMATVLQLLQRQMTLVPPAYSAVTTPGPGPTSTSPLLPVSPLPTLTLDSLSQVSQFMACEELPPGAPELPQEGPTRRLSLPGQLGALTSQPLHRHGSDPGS
Chain of Kallikrein-1 (P06870 whole entry): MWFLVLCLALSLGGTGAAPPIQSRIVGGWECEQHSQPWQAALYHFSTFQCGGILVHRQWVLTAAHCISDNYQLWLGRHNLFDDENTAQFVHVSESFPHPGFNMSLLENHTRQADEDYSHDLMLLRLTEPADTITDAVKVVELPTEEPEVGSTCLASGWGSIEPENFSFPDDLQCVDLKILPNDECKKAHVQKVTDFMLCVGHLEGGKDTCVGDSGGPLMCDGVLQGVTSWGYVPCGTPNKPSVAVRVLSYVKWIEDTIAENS

In general, inhibition refers to the percentage by which the read-out fell short of the control. As a reminder, the IC50 is the midpoint of a concentration-inhibition curve. For orientation: Ki means a dissociation constant, usually derived from enzyme kinetics or from competition with a known ligand. For the compound `CC(C)(C)c1ccc(O)c(C(=O)Nc2ccc(CN)cc2)c1.Cl`, the inhibition in series [1] was determined as 56%; in the series filed under Homo sapiens, 0%; in series [2], 20%; at Trypsin-3 (Homo sapiens), 15%; in [5], 5%; in the series on Prothrombin/thrombin, 2%. In addition, the IC50 at Plasminogen [3] is 21.3 µM. This compound also yielded a Ki on Kallikrein-6 [4] of 4.3 µM. The outcome in the series with CG-4 [6] was Active. Further, the Activity entry (in [7]; in the series on Cortical neurone [8]) was “Toxic” in each case.
As a reminder, the half-life is how long it takes for the measured level to halve. `Cl.NCc1ccc(NC(=O)c2cc3ccccc3cc2O)cc1`: the recovery in series [9] is > 90%. Besides, the inhibition is 45% in series [1]; 8% in the series listed under Homo sapiens; 25% in [2]; 36% at Trypsin-3 (Homo sapiens); 19% in series [5]. Further, the viability at 24 h, 50 µM in [10] is 65%. Also, the IC50 on Plasminogen [3] is 7.4 µM. In addition, the result in the series on Microglia [11] and with Microglia [12] was Active. In addition, the inhibition constant Ki was 2.4 µM at Kallikrein-1 and 1.3 µM on Plasminogen [17]. Also, the Activity result in series [13] is reported as “Non-Toxic”; in series [14] it was “Non-Toxic”; in series [16] it was “Not Active”. In series [15], the half-life was > 2 h.
In the case of `Cc1ccc2ccc(C(=O)Nc3ccc(CN)cc3)c(O)c2c1`, the inhibition in series [1] is 88%; in the series listed under Homo sapiens, 0%; in [2] it was 27%; on Trypsin-3 (Homo sapiens) it was 21%; in series [5], 12%; in the series on Prothrombin/thrombin, 6%. Also, at Plasminogen [3], the concentration for half-maximal inhibition (IC50) came to 6.7 µM.
With `Cl.NCc1ccc(NC(=O)c2ccc3ccccc3c2O)cc1`, the inhibition in series [1] is 80%; in the series listed under Homo sapiens, 29%; in [2], 30%; on Trypsin-3 (Homo sapiens), 30%; in [5], 2%; in the series on Prothrombin/thrombin it was 5%. Also, the Activity entry in the series on Cortical neurone [18] is recorded as “Toxic”. Moreover, the IC50 on Plasminogen [3] is 10.2 µM; at Kallikrein-6 [19] it was 6.9 µM. Also, the Ki on Kallikrein-6 [4] was 2.4 µM; at Plasminogen [17], 1.5 µM.
As for `COc1ccc2c(O)c(C(=O)Nc3ccc(CN)cc3)ccc2c1`, the inhibition in [1] turned out to be 0%; in the series filed under Homo sapiens, 37%; in [2] it was 28%; on Trypsin-3 (Homo sapiens), 32%; in series [5] it was 0%. Further, on Plasminogen [3], the half-inhibitory concentration (IC50) was 3.3 µM.
As for `Cc1ccc(C(=O)Nc2ccc(CN)cc2)c(O)c1.Cl`, the recovery in series [9] is > 90%. For the same compound, the inhibition in [1] is 39%; in the series listed under Homo sapiens, 0%; in series [2], 32%; at Trypsin-3 (Homo sapiens), 20%; in [5] it was 10%; in the series with Prothrombin/thrombin it was 0%. In addition, the viability at 24 h, 50 µM in series [10] came to 65%. Also, the result with CG-4 [20] was Active. In addition, the half-inhibitory concentration (IC50) on Plasminogen [3] was determined as 9.2 µM; at Kallikrein-6 [19], 2.37 µM. This compound also registered a Ki on Kallikrein-6 [4] of 2 µM. The result with Microglia [11] and with Microglia [12] was inactive. Moreover, the Activity result in series [13] is recorded as “Non-Toxic”; in series [14], “Non-Toxic”; in series [16], “Not Active”. For the same compound, the half-life in series [15] was > 2 h.
`CC(C)c1ccc(C(=O)Nc2ccc(CN)cc2)c(O)c1`: the inhibition in [1] worked out at 75%; in the series filed under Homo sapiens, 13%; in [2], 1%; on Trypsin-3 (Homo sapiens), 73%; in series [5] it was 15%; in the series with Prothrombin/thrombin, 32%. Also, the concentration for half-maximal inhibition (IC50) was 4.8 µM at Plasminogen [3] and 3.63 µM at Kallikrein-6 [19]. In addition, at Kallikrein-6 [4], the affinity, expressed as Ki, was 1.5 µM.
